# From PubChem BioAssay
# The list is not random: actives were taken first. Their share in the collection is about 4.7%.
# SKN-1 inh: suppressors of acrylamide-induced Pgst-4::GFP reporter in worms, primary screen, SKN-1 inhibitor project, whole organism, uHTS, GFP/RFP fluorescence ratio, strain VP596; C. elegans VP596 Pgst-4::GFP/RFP ratio, 24 h; inhibition, % at 21.8 µM; 360,000 tested, 0.49% active;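 active = interference check ratio from 0.5 to 1.5 plus GFP to RFP signal ratio inhibition reaching or exceeding a fixed threshold, cut at about 30% in these data, passing the limit was not always enough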
# MPTP inh: mitochondrial permeability transition pore inhibitors, primary screen, biochemical, isolated mouse mitochondria, absorbance | 360,000 tested, 1.4% active | AID 602449, 2012 | inhibition, % at 10 µM | Ca2+ swelling absorbance, 30 min;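 active = inhibition of 50% or more, scaled per plate between neutral and stimulator controls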
# MT1-MMP act inh: blockers of MT1-MMP proenzyme processing, primary screen, HT1080 RFP-PRO-GFP cells, GFP/RFP fluorescence | Matrix metalloproteinase-14 (Homo sapiens), P50281 | GFP/RFP ratio fluorescence, overnight; percent of plate control window, DMSO zero | GFP/RFP ratio change, % at 20 µM | 360,000 tested, 0.061% active;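 active = GFP/RFP ratio change of at least 30% with cell ATP level not reduced by more than half and red fluorescence within 50% of control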
#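 Assay system – RFP-PRO-GFP reporter HT1080 cells · Compound dosing – single dose of 20 µM compound, 1% DMSO final · Incubation – overnight compound exposure at 37 °C · Measure – GFP/RFP fluorescence ratio · Benchmarks – DMSO wells and RFP-L50D-GFP cells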
# ADAM17 inh: ADAM17 inhibitors, primary screen, biochemical, QFRET; Disintegrin and metalloproteinase domain-containing protein 17 (Homo sapiens), P78536; recombinant ADAM17, EDANS/DABCYL FRET peptide cleavage; inhibition, % at 6.95 µM; 370,000 tested, 0.83% active; AID 720648, 2013;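 active = inhibition above the mean of compounds lying between control limits plus 3 SD, set per campaign, cut at about 8.5% in these data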
# NR3A LBD binder: binders of NR3A ligand-binding domain, primary screen, biophysical, differential scanning fluorimetry, uHTS; NR3A LBD differential scanning fluorimetry, Tm shift; 0% = protein alone, 100% = glycine-bound protein; Glutamate receptor ionotropic, NMDA 3A (GRIN3A) ligand-binding domain; 340,000 tested, 2.5% active; Tm shift relative to glycine control, % at 25 µM; AID 1259313, 2017;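 active = melting temperature shift of at least 10% of the positive control shift, at one fixed dose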
# ADAM10 inh: human ADAM10 inhibitors, primary screen, biochemical, QFRET, HTS. recombinant ADAM10, EDANS/DABCYL FRET peptide cleavage, 3 h. inhibition, % at 7 µM. 370,000 tested, 0.62% active. AID 720582, 2013;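 active = inhibition above a per-campaign cutoff equal to the mean of compounds falling between control-based bounds plus 3 SD, cut at about 20% in these data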
# Target sequence (O14672 214-748 limits assumed): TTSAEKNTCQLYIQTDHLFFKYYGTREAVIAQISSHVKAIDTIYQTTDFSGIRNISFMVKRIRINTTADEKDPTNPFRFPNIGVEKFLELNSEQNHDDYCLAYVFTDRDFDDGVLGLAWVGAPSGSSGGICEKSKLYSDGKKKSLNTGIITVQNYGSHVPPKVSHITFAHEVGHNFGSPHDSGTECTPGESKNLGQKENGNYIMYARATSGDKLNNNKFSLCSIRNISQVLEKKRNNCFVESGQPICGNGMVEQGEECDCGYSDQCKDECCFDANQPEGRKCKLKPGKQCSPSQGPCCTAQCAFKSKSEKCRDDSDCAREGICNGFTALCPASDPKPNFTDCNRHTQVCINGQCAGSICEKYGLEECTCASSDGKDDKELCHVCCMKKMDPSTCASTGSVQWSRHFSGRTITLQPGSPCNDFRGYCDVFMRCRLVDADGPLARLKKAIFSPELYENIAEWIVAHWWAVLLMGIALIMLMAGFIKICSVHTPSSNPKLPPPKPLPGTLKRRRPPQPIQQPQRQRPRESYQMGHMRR
# ADAM10 counter: ADAM10 inhibitors, counter-screen for ADAM17 exosite inhibitor project, biochemical, FRET, human ADAM10; 2,900 tested, 47% active; inhibition, % at 6.95 µM; AID 743256, 2014; recombinant ADAM10, EDANS/DABCYL FRET peptide cleavage, 3 h; shares compounds with ADAM17 inh;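 active = mean inhibition over the triplicate runs exceeds the activity threshold set in the earlier primary screen, cut at about 20% in these data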
# ADAM17 confirm: ADAM17 inhibitors, hit retest, confirmation, biochemical, QFRET peptide cleavage; shares compounds with ADAM17 inh; recombinant ADAM17, EDANS/DABCYL QFRET peptide cleavage; inhibition, % at 6.95 µM; 2,900 tested, 65% active; AID 743257, 2014;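 active = mean inhibition across replicates above the hit cutoff set in the primary screen, cut at about 8.5% in these data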
# Numbers stand for hits; – = inactive; · = not tested or not shown.
SMILES,SKN-1 inh,MPTP inh,MT1-MMP act inh,ADAM17 inh,NR3A LBD binder,ADAM10 inh,ADAM10 counter,ADAM17 confirm
COc1ccc(-c2cc3nc(-c4ccccc4)cc(N4CCC(O)CC4)n3n2)cc1,–,–,–,–,–,–,·,·
CNC(=O)c1c(O)c2cccc3c2n(c1=O)CC3,–,–,–,–,–,–,·,·
Cc1ccc(C(=O)NCc2ccco2)cc1S(=O)(=O)N1CCCCC1,–,–,–,–,–,–,·,·
CCN(CC)CCNc1ncnc2c1sc1nc(N3CCCC3)c3c(c12)CC(C)(C)OC3,–,–,–,–,–,–,·,·
COC(=O)[C@]12C[C@H](CC(=O)NCC3CCCCC3)C(=O)N(CCc3ccc(OC)c(OC)c3)C1=C[C@H](COCc1ccccc1)O[C@@H]2C,·,·,·,10.6,·,–,26.0,9.1
CCO[C@H]1OC(C(=O)Nc2ccccc2)=C[C@@H](c2csc3ccccc23)[C@@H]1CCCO,–,–,–,10,–,–,–,12
CCOc1ccc(CCN2C(=S)N([C@@H](Cc3ccc(O)cc3)CN3CCC[C@@H]3CN3C(=S)NC[C@@H]3Cc3ccccc3)C[C@@H]2Cc2ccc(O)cc2)cc1,–,–,–,12,·,–,–,8.8
O=C(CCO)c1ccc(O)cc1,–,–,–,–,–,–,·,·
Cc1ccc(OC(=O)c2ccc(S(=O)(=O)N(C)C)cc2)c(-n2nc3ccccc3n2)c1,–,–,–,9.1,–,–,32,17
CC(C)(C)c1ccc(-c2nnc(SCC(=O)Nc3ccccc3-c3ccccc3)n2Cc2ccco2)cc1,·,·,·,11,·,–,20,17
CC(C)COC(=O)CCNc1n[nH]c(=O)[nH]c1=O,–,–,–,–,–,–,·,·
COc1ccc(C(CC(=O)N2CCCC2)c2c(OC)cc(OC)c3c(-c4ccccc4)cc(=O)oc23)cc1 (configuration not stated),–,–,–,–,–,–,·,·
CCCCCCn1cc(CN2CC(N3CCN(C)CC3)CS2(=O)=O)nn1 (configuration not stated),–,–,–,–,·,–,·,·
O=C(CN1C(=O)S/C(=C/c2ccccn2)C1=O)N1CCOCC1,–,–,–,–,–,–,·,·
Cc1c(C(=S)Nc2ccccc2)cnn1-c1ccc([N+](=O)[O-])cc1,–,–,–,–,–,–,·,·
O=C(NCc1ccco1)c1ccc(Br)c(S(=O)(=O)N2CCCCC2)c1,–,–,–,12.8,–,–,24.9,–
CC(C)(C)c1ccc(-c2nnc(SCC(=O)Nc3ccc(S(=O)(=O)Nc4nccs4)cc3)n2Cc2ccco2)cc1,·,·,·,9.6,·,–,23,13
COc1ccc(NC(=O)c2cc(-c3cc(F)ccc3OC(C)C)n[nH]2)c(C)c1,–,–,–,–,·,–,·,·
CCNC(=O)O/N=C(\C)c1sc(-c2ccc(Cl)cc2)nc1C,–,–,–,9.8,–,–,–,–
CC(C)(C)NCC(O)COc1c(F)cc(Br)cc1F (configuration not stated),–,–,–,–,–,–,·,·
CN(Cc1cccs1)C(=O)CCc1ccc(S(=O)(=O)N2CCOCC2)cc1,–,–,–,11,–,–,–,–
CC(C)(NO)/C(=N/O)c1cccs1,–,–,–,9.2,–,–,–,–
Cc1ccc(C(=O)Nc2ccccc2C(=O)N2CCCC2)cc1[N+](=O)[O-],–,–,–,–,–,–,·,·
COC(=O)[C@H](C(C)C)N(CCc1cn(Cc2ccc(C)cc2)nn1)S(=O)(=O)c1ccccc1Br,·,·,·,11,·,–,24,17
Cn1cc(C(=O)c2ccc(Cl)cc2Cl)cc1C(=O)N/N=C(\N)COc1ccc(Cl)cc1,–,–,–,10.9,–,–,22.2,15.9
SMILES,SKN-1 inh,MPTP inh,MT1-MMP act inh,ADAM17 inh,NR3A LBD binder,ADAM10 inh,ADAM10 counter,ADAM17 confirm
O=C(NCCN1CCN(c2ccccc2)CC1)c1ccc2c(c1)[nH]c(=S)n1c3ccccc3nc21,–,–,–,–,–,–,·,·
CC(=O)c1cccc(NC(=O)C(OC(=O)c2cccc(S(=O)(=O)N(C)c3ccccc3)c2)c2ccccc2)c1 (configuration not stated),–,–,–,9.1,–,–,24,12
CCN1CCc2c(sc(NC(=O)Cc3ccccc3)c2C(N)=O)C1,–,–,–,–,–,–,·,·
O=C(c1ccccc1)c1ccc(OCC(O)CNCc2ccc(F)cc2)cc1 (configuration not stated),–,–,–,10.0,–,–,–,–
Cc1noc(C)c1NC(=O)N(C)C[C@H]1Oc2c(NC(=O)C3CCCCC3)cccc2C(=O)N([C@H](C)CO)C[C@@H]1C,–,–,–,–,–,–,·,·
C=C1CC2(CC(c3ccccc3)OC(c3ccccc3)C2)OC1=O (configuration not stated),–,–,–,9.6,–,–,–,–
Cc1ccc2[nH]c(=O)c(CN(CCCO)S(=O)(=O)c3c(C)ccc4nsnc34)cc2c1,–,–,–,–,–,–,·,·
Cc1cc(C)c(S(=O)(=O)N2CCCOC2CNC(=O)C(=O)NCCc2c[nH]c3ccccc23)c(C)c1 (configuration not stated),–,–,–,8.6,–,–,20,12
CCOc1ccc(-n2c(SCC(=O)Nc3ccccc3-c3ccccc3)nnc2-c2ccccc2)cc1,·,·,·,9.6,·,–,38,20
CC(C)(Oc1ccc(Cl)cc1)C(=O)OCC(=O)Nc1ncc(Cl)cc1Cl,–,–,–,9.9,–,–,–,–
COc1ccccc1NC1=C(Cl)C(=O)N(C2CCCCC2)C1=O,–,–,–,–,–,–,·,·
Cc1[nH]c2ccccc2c1/C=C/c1cc[n+](C)cc1,–,–,–,9.4,–,–,–,–
CC(=O)C1=C(O)C(=O)N(CCCN2CCOCC2)C1c1ccccc1[N+](=O)[O-] (configuration not stated),·,·,·,·,–,·,·,·
CCOC(=O)C1(Cc2ccccc2)CCN(Cc2cnn(CC)c2)CC1,–,–,–,–,–,–,·,·
CSc1ccn(CCC(=O)O)c(=O)n1,–,–,–,–,–,–,·,·
